Columns and labels:
[1] = target: rat mGlu1 (Rattus norvegicus, UniProt P23385); assay: rat mGlu1 calcium mobilization assay; assay type: cell-based; conditions: for mGlu1 pIC50 (± SEM): Calcium mobilization assay, rat mGlu1, NAM; for mGlu1 NAM activity (in words): top concentration tested 30 μM
[2] = target: rat mGlu5 (Rattus norvegicus, UniProt P31424); assay: rat mGlu5 calcium mobilization assay; assay type: cell-based
[3] = tested on: 369 kinases; assay: kinase panel of 369 kinases; assay type: biochemical; conditions: 10 μM
[4] = tested on: remaining six members of the mGlu family; assay: mGlu selectivity fold-shift experiments on orthosteric agonist CRC; assay type: cell-based
[5] = tested on: 68 clinically relevant targets; assay: radioligand binding assay panel of 68 clinically relevant targets; conditions: 10 μM; significant = greater than or equal to 50% inhibition of binding
Procedure, shortened: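 Test compound was screened at a single 10 μM concentration for displacement of radioligand binding at each panel target. Inhibition of binding of at least 50% was counted as a significant response.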

[6] = Rat IP PK time course study; assay type: in vivo, male Sprague-Dawley rats; conditions: rats; IP 10 mg/kg
Procedure, shortened: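 Male Sprague-Dawley rats received a single 10 mg/kg IP dose, with 2 animals per time point. Plasma was followed over time for Tmax, Cmax and AUC. Brain and plasma were taken at 15 min to give Kp and Kp,uu. Unbound brain concentration was estimated from these exposures combined with fraction unbound from equilibrium dialysis.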

[7] = Mouse IP PK time course study; assay type: in vivo, male CD-1 mice; conditions: mice; IP 30 mg/kg
Procedure, shortened: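 Tissue distribution was run in parallel under the same conditions, with brain and plasma taken at 30 min to give Kp and Kp,uu. Unbound brain concentration was estimated from these exposures combined with fraction unbound from equilibrium dialysis.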

[8] = Rat IV PK; assay type: in vivo, male Sprague-Dawley rats; conditions: male, Sprague-Dawley, plasma, 0.2 mg/kg
Procedure, shortened: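 Male Sprague-Dawley rats were dosed IV with 2 animals per time point. The plasma concentration–time profile gave half-life, plasma clearance and steady-state volume of distribution.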

rat mGlu1, sequence (P23385 19-1199): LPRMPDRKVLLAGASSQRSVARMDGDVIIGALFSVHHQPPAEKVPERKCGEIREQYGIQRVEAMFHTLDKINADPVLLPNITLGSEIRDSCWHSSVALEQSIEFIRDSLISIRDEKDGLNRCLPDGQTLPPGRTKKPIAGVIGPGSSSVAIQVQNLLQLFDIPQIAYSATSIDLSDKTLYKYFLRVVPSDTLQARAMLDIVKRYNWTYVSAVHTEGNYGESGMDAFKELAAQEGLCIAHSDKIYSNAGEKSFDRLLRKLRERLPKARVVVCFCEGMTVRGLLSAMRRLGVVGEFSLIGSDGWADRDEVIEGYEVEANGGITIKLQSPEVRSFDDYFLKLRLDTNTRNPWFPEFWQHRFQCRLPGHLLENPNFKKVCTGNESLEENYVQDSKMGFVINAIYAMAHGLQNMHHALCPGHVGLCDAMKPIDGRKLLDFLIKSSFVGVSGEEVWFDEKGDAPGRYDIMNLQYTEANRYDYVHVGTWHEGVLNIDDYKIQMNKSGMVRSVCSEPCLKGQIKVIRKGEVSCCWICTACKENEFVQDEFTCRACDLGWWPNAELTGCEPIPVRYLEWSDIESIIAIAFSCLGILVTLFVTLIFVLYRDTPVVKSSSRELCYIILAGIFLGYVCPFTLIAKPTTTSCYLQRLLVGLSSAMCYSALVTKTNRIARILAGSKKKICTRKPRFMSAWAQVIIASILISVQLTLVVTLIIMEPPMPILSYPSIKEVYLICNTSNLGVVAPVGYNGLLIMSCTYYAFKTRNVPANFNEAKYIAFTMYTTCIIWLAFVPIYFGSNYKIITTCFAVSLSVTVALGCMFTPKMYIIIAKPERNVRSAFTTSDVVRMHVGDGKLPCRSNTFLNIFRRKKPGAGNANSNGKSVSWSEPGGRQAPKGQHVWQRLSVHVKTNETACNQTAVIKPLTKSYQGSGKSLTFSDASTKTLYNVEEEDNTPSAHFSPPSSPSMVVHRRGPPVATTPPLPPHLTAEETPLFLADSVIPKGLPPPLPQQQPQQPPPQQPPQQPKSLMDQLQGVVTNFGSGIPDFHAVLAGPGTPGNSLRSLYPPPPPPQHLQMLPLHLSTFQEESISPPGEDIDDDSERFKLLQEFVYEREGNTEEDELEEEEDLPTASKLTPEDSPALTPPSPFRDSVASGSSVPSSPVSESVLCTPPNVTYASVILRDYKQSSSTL
rat mGlu5, sequence (P31424 21-1203): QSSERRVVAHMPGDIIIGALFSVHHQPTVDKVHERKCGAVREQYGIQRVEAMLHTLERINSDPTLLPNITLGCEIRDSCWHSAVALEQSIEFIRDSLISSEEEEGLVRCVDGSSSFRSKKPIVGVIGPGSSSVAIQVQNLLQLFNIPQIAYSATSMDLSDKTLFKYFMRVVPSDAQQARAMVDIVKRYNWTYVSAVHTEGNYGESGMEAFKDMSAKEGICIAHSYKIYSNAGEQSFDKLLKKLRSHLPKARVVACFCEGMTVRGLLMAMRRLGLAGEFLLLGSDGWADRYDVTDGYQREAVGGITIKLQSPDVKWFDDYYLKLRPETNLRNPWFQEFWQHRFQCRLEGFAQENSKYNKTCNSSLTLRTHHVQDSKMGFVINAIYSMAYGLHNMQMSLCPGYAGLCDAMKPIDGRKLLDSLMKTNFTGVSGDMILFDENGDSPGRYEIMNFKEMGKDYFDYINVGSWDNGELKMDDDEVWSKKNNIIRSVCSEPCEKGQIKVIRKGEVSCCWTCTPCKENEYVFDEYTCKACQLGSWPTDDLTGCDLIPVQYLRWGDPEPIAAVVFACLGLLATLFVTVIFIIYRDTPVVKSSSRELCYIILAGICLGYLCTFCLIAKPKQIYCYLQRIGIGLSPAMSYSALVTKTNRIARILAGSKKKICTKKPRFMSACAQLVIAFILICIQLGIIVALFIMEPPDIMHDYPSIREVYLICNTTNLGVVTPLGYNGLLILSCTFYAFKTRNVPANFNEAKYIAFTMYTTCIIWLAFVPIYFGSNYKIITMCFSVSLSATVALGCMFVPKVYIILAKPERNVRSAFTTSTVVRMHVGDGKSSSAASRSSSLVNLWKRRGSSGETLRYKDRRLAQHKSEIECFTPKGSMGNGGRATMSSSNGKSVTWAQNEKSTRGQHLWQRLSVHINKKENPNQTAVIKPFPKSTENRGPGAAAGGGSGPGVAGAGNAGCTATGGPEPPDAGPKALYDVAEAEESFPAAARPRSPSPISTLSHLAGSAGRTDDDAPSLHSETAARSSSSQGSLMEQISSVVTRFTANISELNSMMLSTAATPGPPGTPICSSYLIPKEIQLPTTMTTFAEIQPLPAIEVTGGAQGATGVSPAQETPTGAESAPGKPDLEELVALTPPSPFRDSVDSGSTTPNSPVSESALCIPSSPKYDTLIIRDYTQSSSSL

## C[C@H](Nc1ncnc2c1nn1ccccc21)C1CC1 [Compound 12]
[1]
  mGlu1 pIC50 (± SEM): < 4.5

## CC(C)(C)CCNc1ncnc2c1nn1ccccc21 [Compound 18]
[2]; rat mGlu5 vs rat mGlu1
  mGlu5 NAM potency relative to mGlu1 NAM activity: approximately ten-fold less

## CCC(C)(C)Nc1ncnc2c1nn1ccccc21 [Compound 19]
[1]
  mGlu1 NAM activity (in words): only a weak mGlu1 NAM, inhibiting the glutamate response only at the top concentration tested

## CC1(C)CCC(Nc2ncnc3c2nn2ccccc32)CC1 [Compound 29, N-(4,4-dimethylcyclohexyl)pyrido[1′,2′:1,5]pyrazolo[4,3-d]pyrimidin-4-amine]
[3]
  number of kinases of 369 inhibited more than 50%: eight
[4]; 10 μM, remaining six mGlus
  effect on the orthosteric agonist concentration-response curve (fold-shift): no significant effects were observed
[4]; versus remaining six mGlus
  selectivity for the group I mGlu receptors: > 75 fold
[5]
  number of the 68 targets with no significant responses: 62
[6]
  estimated unbound brain concentration: approximately 100 nM
[7]
  estimated unbound brain concentration: approximately 100 nM
[2]; Calcium mobilization assay, rat mGlu5, NAM
  mGlu5 pIC50 (± SEM): 6.89 ± 0.29
[8]
  Vd: 3.1 L/kg

## C[C@H]1CC[C@H](Nc2nc(N)nc3c2nn2ccccc32)CC1 [Compound 41]
[1]
  mGlu1 NAM activity (in words): weak mGlu1 NAM activity

## CNc1nc(N[C@H]2CC[C@H](C)CC2)c2nn3ccccc3c2n1 [Compound 42]
[1]
  mGlu1 pIC50 (± SEM): < 4.5

## CN(C)c1nc(N[C@H]2CC[C@H](C)CC2)c2nn3ccccc3c2n1 [Compound 43]
[1]
  mGlu1 pIC50 (± SEM): < 4.5

## CC(C)Nc1nc(N[C@H]2CC[C@H](C)CC2)c2nn3ccccc3c2n1 [Compound 44]
[1]
  mGlu1 pIC50 (± SEM): < 4.5

From article PMC4824313 (Bioorganic & medicinal chemistry letters, 2016)
